In brackets after ≈: the same amount, converted by molar mass. Like-named read-outs stand apart in the source and are kept apart here.
Assays:
[1] = Stability/reactivity toward glutathione; format: physicochemical
[2] = test system: BJeLR (expressing HRAS^G12V); conditions: for increase in activity compared to 2a: BJeLR
[3] = test system: BJeLR (expressing HRAS^G12V); assay: cells; conditions: read-out: IC50 BJeLR
[4] = test system: BJeH-LT (isogenic to BJeLR without HRAS^G12V); assay: Cell viability counterscreen in isogenic BJeH-LT cells; format: cell-based; conditions: read-out: IC50 BJeH-LT
Summary of the method: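 IC50 measured in BJeH-LT cells, the isogenic partner of BJeLR lacking mutant HRAS; each reported value is the mean of experiments run in triplicate.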

[5] = test system: DRD (expressing HRAS^G12V with alternative oncogenic constructs); assay: Cell viability in DRD cells; format: cell-based
[6] = test system: BJeLR (expressing HRAS^G12V); conditions: cited from earlier work

Compound: COc1ccc(N(C(=O)CCl)C(C(=O)NCCc2ccccc2)c2cccs2)cc1Cl (stereo not shown) [Compound 1a]
- solubility (Aqueous solubility): < 1 µM
- GSH adduct observed ([1]; 48 hours incubation in PBS/DMSO (1/2) at room temperature, GSH 5 mM): 20%
- time in which formation of the GSH adduct was observed ([1]; base (triethylamine) added): 1 h

Compound: COc1ccc(N(C(=O)CCl)C(C(=O)NCCc2ccccc2)c2nc(C)cs2)cc1Cl (stereo not shown) [Compound 1k]
- activity in the cell assays (in words) [2]: inactive

Compound: COc1ccc(N(C(=O)CCl)C(C(=O)NCS(=O)(=O)c2ccc(C)cc2)c2cccs2)cc1Cl (stereo not shown) [Compound 1q]
- solubility (Aqueous solubility): 16 µM (≈ 8.66 µg/mL)

Compound: COc1ccc(N(C(=O)CCl)C(C(=O)NCn2nnc3ccccc32)c2cccs2)cc1Cl (stereo not shown) [Compound 1r]
- aqueous solubility (in words) (Aqueous solubility; compared to 1a): did not improve solubility

Compound: O=C(c1n[nH]cc1[N+](=O)[O-])N1CCN(C(c2ccccc2)c2ccccc2)CC1 [Compound 2h]
- IC50 [3]: > 20 µg/mL
- IC50 [4]: > 20 µg/mL

Compound: Cn1cc([N+](=O)[O-])c(C(=O)N2CCN(C(c3ccccc3)c3ccccc3)CC2)n1 [Compound 2i]
- IC50 [3]: > 20 µg/mL
- IC50 [4]: > 20 µg/mL

Compound: Cn1ncc([N+](=O)[O-])c1C(=O)N1CCN(C(c2ccccc2)c2ccccc2)CC1 [Compound 2j]
- IC50 [3]: > 20 µg/mL
- IC50 [4]: > 20 µg/mL

Compound: O=C(c1cc([N+](=O)[O-])ccn1)N1CCN(C(c2ccccc2)c2ccccc2)CC1 [Compound 2k]
- activity in the cell assays (in words) [2]: weak inhibitor

Compound: Cc1ccc(C(=O)N2CCN(C(c3ccccc3)c3ccccc3)CC2)c([N+](=O)[O-])c1 [Compound 2l]
- IC50 [3]: > 20 µg/mL
- activity in the cell assays (in words) [2]: inactive
- IC50 [4]: > 20 µg/mL

Compound: O=C(c1ccc([N+](=O)[O-])o1)N1CCN(C(c2ccccc2)c2ccccc2)CC1 [Compound 2m]
- IC50 [3]: > 20 µg/mL
- activity in the cell assays (in words) [2]: inactive

Compound: Cc1onc(C(=O)N2CCOCC2)c1[N+](=O)[O-] [Compound 2n]
- IC50 [3]: > 20 µg/mL
- activity in the cell assays (in words) [2]: inactive
- IC50 [4]: > 20 µg/mL

Compound: Cc1onc(C(=O)NCc2ccc(F)cc2)c1[N+](=O)[O-] [Compound 2o]
- IC50 [3]: > 20 µg/mL
- activity in the cell assays (in words) [2]: inactive
- IC50 [4]: > 20 µg/mL

Compound: CCC(=O)N1CCN(C(=O)c2noc(C)c2[N+](=O)[O-])CC1 [Compound 2p]
- IC50 [3]: > 20 µg/mL
- activity in the cell assays (in words) [2]: inactive
- IC50 [4]: > 20 µg/mL

Compound: COc1ccccc1N1CCN(C(=O)c2noc(C)c2[N+](=O)[O-])CC1 [Compound 2q]
- IC50 [3]: > 20 µg/mL
- activity in the cell assays (in words) [2]: inactive
- IC50 [4]: > 20 µg/mL

Compound: Cc1onc(C(=O)N2CCN(Cc3ccccc3)CC2)c1[N+](=O)[O-] [Compound 2r]
- IC50 [3]: > 20 µg/mL
- activity in the cell assays (in words) [2]: eliminate activity
- IC50 [4]: > 20 µg/mL

Compound: Cc1onc(C(=O)NCCNC(c2ccccc2)c2ccccc2)c1[N+](=O)[O-] [Compound 2t]
- IC50 [4]: > 20 µg/mL

Compound: Cc1onc(C(=O)N2CCN(C(c3ccccn3)c3ccccn3)CC2)c1[N+](=O)[O-] [Compound 2u]
- IC50 [3]: > 20 µg/mL
- activity in the cell assays (in words) [2]: inactive
- IC50 [4]: > 20 µg/mL

Compound: Cc1onc(C(=O)N2CCN(C(c3ccncc3)c3ccncc3)CC2)c1[N+](=O)[O-] [Compound 2v]
- IC50 [3]: > 20 µg/mL
- activity in the cell assays (in words) [2]: inactive
- IC50 [4]: > 20 µg/mL

Compound: Cc1onc(C(=O)N2CCN(C(c3ccc(F)cc3)c3ccc(F)cc3)CC2)c1[N+](=O)[O-] [Compound 2w]
- increase in activity compared to 2a [2]: 5 fold

Compound: Cc1onc(C(=O)N2CCN(C(c3ccc(Cl)cc3)c3ccc(Cl)cc3)CC2)c1[N+](=O)[O-] [Compound 2y]
- selectivity for the DRD vs the BJeH cell line ([5]; DRD (HRAS^G12V) vs BJeH (non expressing HRAS^G12V)): 6 fold
- increase in activity compared to the hit compound 2a ([5]; DRD cell line): 16 fold
- increase in activity compared to 2a [2]: 14 fold

Compound: COC(=O)c1ccc(C2c3[nH]c4ccccc4c3C[C@@H](C(=O)OC)N2C(=O)CCl)cc1 (stereo partly shown) [RSL3]
- selectivity vs BJeH-LT ([6]; BJeLR vs BJeH-LT): approximately 8 fold
- IC50 ([6]; read-out: IC50 in BJeLR, BJeLR): 100 nM

— publication PMC3528973 (Bioorganic & medicinal chemistry letters, 2011)
